The subject of data set [1] is Canis familiaris. In words: In vivo determination of antiarrhythmic activity as the dose required for the production of 80% normal sinus beats in Harris dog. The format is functional. The note with it: Canis lupus familiaris, Heart. A digest of the protocol: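 Harris dog arrhythmia model with intravenous infusion at 150, 225 or 300 µg/kg/min depending on agent. Effective dose is the cumulative administered dose (mg/kg) giving 80% normal sinus beats; number of animals given.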

Data set [2] in a line: In vitro determination of human blood elimination half-life. The format is ADME. The conditions noted are these: whole blood.
The test system of data set [3] is Canis familiaris. Nature of the data set: In vivo determination of antiarrhythmic activity as the dose required for the production of 50% normal sinus beats in ouabain dog. The format is functional. The conditions noted are these: Canis lupus familiaris, Heart. The method in brief: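 Dogs with ouabain-induced arrhythmia received the agent by intravenous infusion at 500 µg/kg/min. ED50 is the cumulative administered dose (mg/kg) at which 50% of beats were normal sinus beats; number of animals given.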

A short description of data set [4]: Distribution coefficient was determined. Format: physicochemical. The note with it: octanol/water. A digest of the protocol: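 Octanol and 0.1 M phosphate buffer at pH 7.4 were pre-saturated with each other by shaking for 16 h. About 5 mg of compound was dissolved in 10 mL buffer. A 5-mL portion was shaken with 5 mL octanol and centrifuged for 5 min. Absorbance of the aqueous phase at 280 nm was read before and after partitioning, diluted to 0.4–0.9. DC = (initial − final)/final, each × dilution factor; mean of two determinations.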

Data set [5] is filed under the species Cavia porcellus. Nature of the data set: Dose required to convert acetylstrophanthidin-induced arrhythmia in guinea pig right atria to normal sinus rhythm (number of tissues converted to NSR/number of tissues tested=4/4). The format is functional.
The species named for data set [6] is Cavia porcellus. In words: Dose required to convert acetylstrophanthidin-induced arrhythmia in guinea pig right atria to normal sinus rhythm (number of tissues converted to NSR/number of tissues tested=6/6). The format is functional.
Data set [7] is filed under the species Cavia porcellus. In words: Dose required to convert acetylstrophanthidin-induced arrhythmia in guinea pig right atria to normal sinus rhythm (number of tissues converted to NSR/number of tissues tested=2/4). Format: functional.
Data set [8] can be described thus: In vitro determination of human blood elimination half-life; not determined because more than 90% of the drug was metabolized in min. Format: ADME. The conditions noted are these: whole blood.
For data set [9], the species on record is Cavia porcellus. In words: Dose required to convert acetylstrophanthidin-induced arrhythmia in guinea pig right atria to normal sinus rhythm (number of tissues converted to NSR/number of tissues tested=1/4). Format: functional.
Data set [10] is filed under the species Cavia porcellus. Nature of the data set: Dose required to convert acetylstrophanthidin-induced arrhythmia in guinea pig right atria to normal sinus rhythm (number of tissues converted to NSR/number of tissues tested=3/5). Format: functional.
The species named for data set [11] is Cavia porcellus. In words: Dose required to convert acetylstrophanthidin-induced arrhythmia in guinea pig right atria to normal sinus rhythm (number of tissues converted to NSR/number of tissues tested=3/3). The format is functional.
The species entered for data set [12] is Cavia porcellus. In words: Dose required to convert acetylstrophanthidin-induced arrhythmia in guinea pig right atria to normal sinus rhythm (number of tissues converted to NSR/number of tissues tested=5/5). Format: functional.
For data set [13], the species on record is Cavia porcellus. In words: Dose required to convert acetylstrophanthidin-induced arrhythmia in guinea pig right atria to normal sinus rhythm (number of tissues converted to NSR/number of tissues tested=3/4). Format: functional.
The species named for data set [14] is Cavia porcellus. In words: Dose required to convert acetylstrophanthidin-induced arrhythmia in guinea pig right atria to normal sinus rhythm (number of tissues converted to NSR/number of tissues tested=1/3). Format: functional.
For data set [15], the species on record is Cavia porcellus. Nature of the data set: Dose required to convert acetylstrophanthidin-induced arrhythmia in guinea pig right atria to normal sinus rhythm (number of tissues converted to NSR/number of tissues tested=8/8). Format: functional.

The structures appear in SMILES notation.

As a reminder, the ED50 is the dose at which the effect has come halfway, by size or by number of responders. A lower ED50 goes with an effect at a small dose. By half-life is commonly meant the time needed for the level to fall by half in the phase considered. In the case of `O=C(Cc1cc(CN2CCCC2)c(O)c(CN2CCCC2)c1)OCc1cccs1`, the ED50 turned out to be 10.5 mg/kg in the data set with Canis familiaris [1] and 3.8 mg/kg with Canis familiaris [3]. In addition, the half-life in data set [2] amounted to 3.5 min. This molecule gave a DC in [4] of 0.73. In the data set filed under Cavia porcellus [5], this molecule registered an ED of 5.5 µg/mL.
Molecule `O=C(Cc1cc(CN2CCCC2)c(O)c(CN2CCCC2)c1)OCc1ccoc1` registered a half-life in [2] of 10.1 min. In the data set listed under Cavia porcellus [6], this molecule registered an ED of 27.5 µg/mL.
For `O=C(Cc1cc(CN2CCCC2)c(O)c(CN2CCCC2)c1)OCC1CCc2ccccc2C1` (configuration not stated), in the data set listed under Cavia porcellus [7], the ED turned out to be 6 µg/mL. Moreover, the half-life in data set [2] was 2.3 min.
Turning to `O=C(Cc1ccc(O)c(CN2CCCC2)c1)OCC1COc2ccccc2O1` (configuration not stated), the half-life in data set [8] is under 1 min. For the same molecule, the DC in [4] came out at 36.3. The molecule also displayed an ED in the data set filed under Cavia porcellus [5] of 1.2 µg/mL.
As for `O=C(Cc1cc(CN2CCCC2)c(O)c(CN2CCCC2)c1)OCC1CCCO1` (configuration not stated), the half-life in data set [2] was 3.5 min. This molecule also registered an ED in the data set listed under Cavia porcellus [9] of 40 µg/mL.
In the data set listed under Cavia porcellus [10], `O=C(Cc1cc(CN2CCCC2)c(O)c(CN2CCCC2)c1)OCCN1C(=O)c2ccccc2C1=O` showed an ED of 23.3 µg/mL. The half-life in data set [2] worked out at 3.8 min.
In the data set filed under Cavia porcellus [11], `O=C(Cc1ccc(O)c(CN2CCC(N3CCCCC3)CC2)c1)OCC1COc2ccccc2O1` (configuration not stated) had an ED of 8.3 µg/mL. In data set [2], the half-life is under 1 min. In [4], this molecule gave a DC of 9.6.
`O=C(Cc1cc(CN2CCCC2)c(O)c(CN2CCCC2)c1)OCc1c(F)c(F)c(F)c(F)c1F`: the half-life in [2] is 11 min. In the data set listed under Cavia porcellus [5], this molecule registered an ED of 7.5 µg/mL.
As to `O=C(Cc1cc(CN2CCCC2)c(O)c(CN2CCCC2)c1)OCC1COc2ccccc2O1` (configuration not stated), the ED50 with Canis familiaris [1] worked out at 14 mg/kg; in the data set with Canis familiaris [3], 4.8 mg/kg. The half-life in [2] is 7.1 min. Further, in data set [4], the DC came out at 2.62. This molecule returned an ED in the data set listed under Cavia porcellus [12] of 7.3 µg/mL.
As for `O=C(Cc1cc(CN2CCCC2)c(O)c(CN2CCCC2)c1)OCc1ccc2c(c1)OCO2`, the ED in the data set filed under Cavia porcellus [13] was 10.7 µg/mL. In data set [2], this molecule had a half-life of 9.2 min.
Regarding `O=C(Cc1cc(CN2CCCC2)c(O)c(CN2CCCC2)c1)OCCc1ccccc1`, the half-life in [2] came out at 16.8 min. The same molecule registered an ED in the data set listed under Cavia porcellus [5] of 2.8 µg/mL.
For the molecule `CCN(CC)CC(=O)Nc1c(C)cccc1C` [LIDOCAINE], the ED50 in the data set with Canis familiaris [1] was found to be 37.5 mg/kg; with Canis familiaris [3], 8.8 mg/kg. The DC in [4] is given as 19.2.
`O=C(Cc1ccc(O)c(CN2CCN(CC(=O)N3CCCC3)CC2)c1)OCC1COc2ccccc2O1` (configuration not stated): the half-life in [2] was under 1 min. In data set [4], the DC is given as 7.1. In the data set listed under Cavia porcellus [5], this molecule registered an ED of 22.5 µg/mL.
For `O=C(Cc1cc(CN2CCCC2)c(O)c(CN2CCCC2)c1)OCCOc1ccccc1`, the half-life in [2] was found to be 2.5 min. The ED in the data set filed under Cavia porcellus [5] was 16.2 µg/mL.
Molecule `O=C(Cc1cc(CN2CCCC2)c(O)c(CN2CCCC2)c1)OCCc1ccsc1` had a half-life in data set [2] of 34.8 min. This molecule also registered an ED in the data set filed under Cavia porcellus [5] of 6.2 µg/mL.
Consider `O=C(Cc1cc(CN2CCCC2)c(O)c(CN2CCCC2)c1)OCC1CCCCO1` (configuration not stated), for which the half-life in [2] came out at 3.3 min. The ED in the data set filed under Cavia porcellus [14] amounted to 20 µg/mL.
In turn, `O=C(Cc1cccc(CN2CCCC2)c1)OCC1COc2ccccc2O1` (configuration not stated) had a half-life in data set [2] of under 1 min. The molecule also displayed an ED in the data set listed under Cavia porcellus [15] of 6.9 µg/mL. For the same molecule, the DC in [4] is recorded as 39.5.
For the molecule `O=C(Cc1ccc(CN2CCCC2)cc1)OCC1COc2ccccc2O1` (configuration not stated), the half-life in [2] is under 1 min. In data set [4], this molecule gave a DC of 22.1. Further, the ED in the data set listed under Cavia porcellus [5] is 10 µg/mL.
`O=C(Cc1cc(CN2CCCC2)c(O)c(CN2CCCC2)c1)OCc1ccco1` displayed a half-life in [2] of 2.5 min. Further, the ED in the data set listed under Cavia porcellus [12] turned out to be 29.4 µg/mL.
Turning to `CN1CCN(Cc2cc(CC(=O)OCC3COc4ccccc4O3)ccc2O)CC1` (configuration not stated), the DC in [4] is on record as 24. Further, in the data set filed under Cavia porcellus [5], the ED was determined as 2.5 µg/mL.
In the case of `O=C(Cc1cc(CN2CCCC2)c(O)c(CN2CCCC2)c1)OCc1ccc([N+](=O)[O-])cc1`, the half-life in data set [2] worked out at 6.2 min. In the data set filed under Cavia porcellus [5], this molecule had an ED of 5.2 µg/mL.
In turn, `COc1ccc2c(COC(=O)Cc3cc(CN4CCCC4)c(O)c(CN4CCCC4)c3)cc(=O)oc2c1` yielded an ED in the data set listed under Cavia porcellus [11] of 11.7 µg/mL.
`O=C(Cc1cc(CN2CCCC2)c(O)c(CN2CCCC2)c1)OCCc1cccs1` showed a half-life in data set [2] of 35.9 min. In the data set listed under Cavia porcellus [5], this molecule showed an ED of 3 µg/mL.

These data come from ChEMBL document CHEMBL1126777, “Mono- and bis(aminomethyl)phenylacetic acid esters as short-acting antiarrhythmic agents. 2” (J Med Chem, 1993).
